Laboratory results reported in ChEMBL document CHEMBL1150607, “Ancistrocongolines A-D, new naphthylisoquinoline alkaloids from ancistrocladus congolensis” (J Nat Prod, 2002).
≈ marks a conversion by molar mass, not a printed value.

Key:
Plasmodium falciparum = assay: Antimalarial activity against Plasmodium falciparum K1 in human erythrocytes after 48 hrs by [3H]hypoxanthine uptake; format: functional, organism-based
Method in brief: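 Infected human red cells with chloroquine/pyrimethamine-resistant K1 strain exposed to serial dilutions 48 h, 37 °C, reduced O2/elevated CO2; [³H]-hypoxanthine then added, 24 h further incubation, harvested on glass fibre filters, scintillation counted. IC50 from sigmoidal inhibition curve; duplicate, repeated at least once.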

Trypanosoma cruzi = assay: Antitrypanosomal activity against Trypanosoma cruzi Tulahuen strain C2C4 containing galactosidase gene in rat L6 cells after 4 days; format: functional, organism-based; conditions: L6, 96 h
Method in brief: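 L-6 cells seeded 2000/well in RPMI 1640, 10% FBS, 2 mM L-glutamine; after 24 h, 5000 Lac Z trypomastigotes added with serial drug dilutions, 4 days at 37 °C, 5% CO2. CPRG/Nonidet substrate added, colour read at 540 nm after 2–4 h; IC50 from sigmoidal inhibition curve.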

[1] = system: Trypanosoma brucei rhodesiense; assay: Antitrypanosomal activity against Trypanosoma brucei rhodesiense after 72 hrs by alamar blue assay; format: functional, organism-based
Method in brief: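 STIB 900 trypanosomes in Minimum Essential Medium with 2-mercaptoethanol and 15% heat-inactivated horse serum, serial drug dilutions, 72 h at 37 °C, 5% CO2; Alamar Blue added, 2–4 h more, fluorescence read ex 530/em 590 nm. Signal expressed as percent of control; IC50 determined.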

[2] = Cytotoxicity against rat L6 cells after 72 hrs by alamar blue assay; format: cell-based
Method in brief: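 L-6 cells in RPMI 1640 with 10% FBS exposed to serial drug dilutions, protocol closely following the T. b. rhodesiense assay; viability read with Alamar Blue, expressed as IC50.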

Leishmania donovani = assay: Antileishmanial activity against Leishmania donovani; format: functional, organism-based

IC50 (Plasmodium falciparum) [µg/mL] | IC50 (Trypanosoma cruzi) [µg/mL] | IC50 [1] [µg/mL] | IC50 (Leishmania donovani) [µg/mL] | SMILES | IC50 at 72 h [2] [µg/mL]
0.214 (≈ 0.544 µM) | 39.9 (≈ 101 µM) | 2.97 (≈ 7.55 µM) |  | COc1cc(C)cc2c(-c3c(O)cc(O)c4c3C[C@@H](C)N(C)[C@@H]4C)ccc(O)c12 [ANCISTROCONGOLINE A] | 90 (≈ 229 µM)
0.158 (≈ 0.375 µM) | 17.4 (≈ 41.3 µM) | 2.54 (≈ 6.03 µM) | 18.8 (≈ 44.6 µM) | COc1cc(O)c2c(c1-c1ccc(OC)c3c(OC)cc(C)cc13)C[C@@H](C)N(C)[C@@H]2C [ANCISTROCONGOLINE B] | 33.4 (≈ 79.2 µM)
3 (≈ 7.12 µM) | ≥ 90 | 15.9 (≈ 37.7 µM) | 19.3 (≈ 45.8 µM) | COc1cc(O)c(-c2ccc(OC)c3c(OC)cc(C)cc23)c2c1[C@@H](C)N(C)[C@H](C)C2 [ANCISTROCONGOLINE C] | ≥ 90
0.164 (≈ 0.432 µM) | 14.5 (≈ 38.2 µM) | 1.87 (≈ 4.93 µM) | 25.1 (≈ 66.1 µM) | COc1cc(C)cc2c(-c3c(O)cc(O)c4c3C[C@@H](C)N[C@@H]4C)ccc(O)c12 [KORUPENSAMINE A] | 38 (≈ 100 µM)

Continued, molecule first:

SMILES | IC50 (Plasmodium falciparum) [µg/mL] | IC50 (Trypanosoma cruzi) [µg/mL] | IC50 [1] [µg/mL] | IC50 (Leishmania donovani) [µg/mL] | IC50 at 72 h [2] [µg/mL]
COc1c(-c2c(C)cc(OC)c3c(OC)cccc23)c(O)cc2c1[C@@H](C)N[C@H](C)C2 [ANCISTROCONGOLINE D] | 1.98 (≈ 4.87 µM) | 30.1 (≈ 73.9 µM) | 5.86 (≈ 14.4 µM) | > 30 | 27.7 (≈ 68 µM)
C[C@@H]1CC[C@H]2[C@@H](C)C(=O)O[C@@H]3O[C@@]4(C)CC[C@@H]1[C@]32OO4 [ARTEMISININ] | 0.001 (≈ 0.00354 µM) |  |  |  | 
O=C(Cn1ccnc1[N+](=O)[O-])NCc1ccccc1 [BENZNIDAZOLE] |  | 0.382 (≈ 1.47 µM) |  |  | 
